We go through eight molecules from ChEMBL document CHEMBL3785009, “Oxadiazole-Based Cell Permeable Macrocyclic Transition State Inhibitors of Norovirus 3CL Protease” (J Med Chem, 2016).

Test [1] is described as follows: Cytotoxicity against human HG23 cells by CytoTox96 nonradioactive cytotoxicity assay. It is filed as functional. Summed up: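 HG23 cells (Huh-7 cells harbouring NV replicon) exposed to compound in serial dilution up to 100 µM; cytotoxicity read with a nonradioactive cytotoxicity kit; CC50 taken as concentration giving 50% cytotoxicity; at least two independent experiments.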

The subject of the next test is Norovirus. The test is described as follows: Antiviral activity against Norovirus infected in human HG23 cells assessed as reduction in RNA levels after 48 hrs by RT-PCR. It is filed as functional, cell-based. Particulars: for pEC50 / EC90: HG23, 48 h. The gist of the method: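 HG23 cells are Huh-7 cells carrying the NV replicon. Cells were seeded 1 day before treatment with compound (1.0–100 μM) for 48 h. Total RNA was extracted and norovirus and β-actin RNA measured by qRT-PCR. EC50/EC90 derived from % RNA reduction versus mock after β-actin normalization. At least two independent experiments; mean and standard deviation reported.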

A short description of test [2]: Antiviral activity against Murine norovirus1 infected in […] cells assessed as inhibition of virus induced cytopathic effect after 48 hrs by CytoTox96 nonradioactive cytotoxicity assay. Particulars: Murine norovirus 1, 48 h. On the technique in general: Damage to the host cells serves as the signal in cytopathic effect assays.
Test [3] can be described thus: Inhibition of Norovirus 3C-like protease using Edans-DFHLQGP-Dabcyl fluorogenic substrate after 30 mins as substrate by FRET assay. Summed up: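 FRET assay with the fluorogenic substrate derived from NV polyprotein cleavage sites. Compounds tested up to 100 μM. IC50 from at least two independent experiments.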

Molecules are shown by their SMILES. pEC50, pIC50: −log10 of the molar value.

With `CC(C)(C)OC(=O)N[C@H]1CCC2=NN=C(CCCNC(=O)CC[C@@H](C=O)NC(=O)[C@H](CC3CCCCC3)NC1=O)O2`, the cytotoxic concentration (CC50) – broadly, the concentration that lowers cell viability or growth by half – in test [1] is over 100 µM. For the same molecule, in the test with Norovirus, the pEC50 – broadly, −log10 of the EC50, conventionally taken in molar units – is 5.03 and the EC90 (in general, the concentration at which the effect reaches the 90% level) was 73.3 µM. In addition, the pEC50 in test [2] was under 4.00. The pIC50 (as a rule, the negative decadic logarithm of the IC50, by convention in mol/L) in test [3] is 4.35.
On to `CC(C)(C)OC(=O)N[C@H]1CCC2=NN=C(CCCCNC(=O)CC[C@@H](C=O)NC(=O)[C@H](CC3CCCCC3)NC1=O)O2`, for which, in test [1], the CC50 was over 100 µM. In addition, in the test on Norovirus, the Activity entry was “Dose-dependent effect”, the pEC50 is 5.19 and the EC90 worked out at 18.2 µM. Moreover, the pEC50 in test [2] is 4.96. Further, the pIC50 in test [3] was 4.73.
In the case of `CC(C)C[C@@H]1NC(=O)[C@@H](NC(=O)OC(C)(C)C)CCC2=NN=C(CNC(=O)CC[C@@H](C=O)NC1=O)O2`, in test [1], the CC50 is over 100 µM. In addition, the pEC50 in the test on Norovirus was 4.74; in test [2], under 4.00. In the test with Norovirus, the EC90 is 72.7 µM. This molecule showed a pIC50 in test [3] of 4.46.
Consider `CC(C)C[C@@H]1NC(=O)[C@@H](NC(=O)OC(C)(C)C)CCC2=NN=C(CCNC(=O)CC[C@@H](C=O)NC1=O)O2`, for which, in test [1], the cytotoxic concentration (CC50) is over 100 µM. Moreover, in the test with Norovirus, the negative logarithm of the EC50 (pEC50) is 5.60 and the EC90 was found to be 23.4 µM. Moreover, the negative-log EC50 (pEC50) in test [2] was 5.01. This molecule had a pIC50 in test [3] of 4.82.
For `CC(C)(C)OC(=O)N[C@H]1CCC2=NN=C(CCNC(=O)CC[C@@H](C=O)NC(=O)[C@H](CC3CCCCC3)NC1=O)O2`, in that order: over 100 µM, 5.29, 38.2 µM, 4.70 and 4.84.
As to `CC(C)C[C@@H]1NC(=O)[C@@H](NC(=O)OC(C)(C)C)CC2=NN=C(CNC(=O)CC[C@@H](C=O)NC1=O)O2`, the half-maximal cytotoxic concentration (CC50) in test [1] was over 100 µM. For the same molecule, in the test on Norovirus, the pEC50 was 4.71 and the concentration for an effect of 90% (EC90) was over 100 µM. For the same molecule, the pEC50 in test [2] is under 4.00. Besides, the pIC50 in test [3] was under 4.00.
In the case of `CC(C)(C)OC(=O)N[C@H]1CCC2=NN=C(CCCCCNC(=O)CC[C@@H](C=O)NC(=O)[C@H](CC3CCCCC3)NC1=O)O2`, the CC50 in test [1] was over 100 µM. Also, in the test on Norovirus, the pEC50 is 4.29 and the EC90 is over 100 µM. In addition, the negative logarithm of the EC50 (pEC50) in test [2] is under 4.00. The negative-log IC50 (pIC50) in test [3] is 5.07.
Take `CC(C)C[C@@H]1NC(=O)[C@@H](NC(=O)OC(C)(C)C)CCC2=NN=C(CCCNC(=O)CC[C@@H](C=O)NC1=O)O2`: the CC50 in test [1] was over 100 µM. Also, in the test with Norovirus, the pEC50 was 5.23 and the EC90 is 30.5 µM. The negative-log EC50 (pEC50) in test [2] is 4.95. Besides, in test [3], the pIC50 was 4.67.
